Data set [1] can be described thus: melting temperature; fluorescence melt of hairpins on a sequencing array, two-state fit, raised by 9.35 °C to match UV melts. As to conditions: sodium 0.088 M. The procedure, abridged: (§1)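 Folding enthalpy and melting temperature come from bootstrapped two-state fits to Cy3 fluorescence of library hairpins carrying annealed Cy3 and quencher oligos on a sequenced MiSeq flow cell. Imaging was done in 50 mM Na-HEPES pH 8.0, 25 mM NaCl, stepping by 2.5 °C up to 60 °C, and signals were normalised to pre-quench Cy3 and to control constructs. Results of four replicates were combined by inverse variance, and fitted temperatures were raised by 9.35 °C to match UV melts.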

Data set [2] in a line: folding enthalpy; higher = less favourable; fluorescence melt of hairpins on a sequencing array, two-state fit. As to conditions: sodium 0.088 M. The procedure, abridged: as §1

In the case of GTACAAGGAAACTTGTGC (.(((((....))))).), the Tm in data set [1] was found to be 45.4 °C. The folding enthalpy in data set [2] is -22.3 kcal/mol.
On to GTACACCGAAAGGTTAC (((.(((....)))))), for which, in data set [1], the Tm stood at 39.9 °C. In addition, the folding enthalpy in data set [2] was -20.5 kcal/mol.
For GTACACCGAAAGGTTTAC (((.(((....))).))) the same measures were 42 °C and -30.6 kcal/mol.
For the sequence GTACACGAAAGTGATAC ((((((....))).))), the Tm in data set [1] worked out at 40.1 °C. In data set [2], the folding enthalpy was -17.1 kcal/mol.
In the case of GTACACGAAAGTGGGTAC ((((((....)))..))), in data set [1], the Tm turned out to be 37.4 °C. The folding enthalpy in data set [2] is -14.9 kcal/mol.
For the sequence GTACACGAAAGTGGTAC ((((((....))).))), the Tm in data set [1] came out at 47.8 °C. In addition, in data set [2], the folding enthalpy was -17.9 kcal/mol.
GTACACGGAAACACGTAC ((((..(....)..)))): in data set [1], the Tm was 29.1 °C. Besides, the folding enthalpy in data set [2] was -15.4 kcal/mol.
On to GTACACGGAAACGTATAC (((.(((....))).))), for which the Tm in data set [1] worked out at 33.6 °C. For the same sequence, the folding enthalpy in data set [2] is -23.8 kcal/mol.
As for GTACAGCCGAAAGGCTAC (((..(((....)))))), the Tm in data set [1] was found to be 27.2 °C. In addition, in data set [2], the folding enthalpy was -7.38 kcal/mol.
For GTACAGGGAAACCCGTAC ((((.((....)).)))) the same measures were 43.4 °C and -24.8 kcal/mol.
For GTACAGTCGAAAGACTAC (((..(((....)))))), the Tm in data set [1] was found to be 29.7 °C. Besides, in data set [2], the folding enthalpy was -10.2 kcal/mol.
Regarding GTACATCGAAAGATTTAC (((.(((....))).))), in data set [1], the Tm was 35 °C. Further, the folding enthalpy in data set [2] is -17.8 kcal/mol.
On the same counts, the results for GTACATGGAAACATGTGC (.(((((....))))).) are 48.6 °C and -22.7 kcal/mol.
For GTACATGGAAACGTGTAC (((((.(....).))))) the same measures were 45.8 °C and -32.1 kcal/mol.
For GTACCAGAAATGGTAC ((((((....)))))) the same measures were 53.2 °C and -33.1 kcal/mol.
With GTACCCCCGAAAGGGTAC (((..(((....)))))), the Tm in data set [1] stood at 52.3 °C. Further, the folding enthalpy in data set [2] was -25.7 kcal/mol.
In the case of GTACCCGAAAGGGGATAC ((((((....)))..))), in data set [1], the Tm came out at 41.9 °C. Moreover, in data set [2], the folding enthalpy is -11.9 kcal/mol.
On the same counts, the results for GTACCCGGAAACGAGTAC ((((.((....)).)))) are 41.1 °C and -25.8 kcal/mol.
On to GTACCCGGAAACGGGTGC (.(((((....))))).), for which the Tm in data set [1] turned out to be 60.1 °C. Also, in data set [2], the folding enthalpy was -20.1 kcal/mol.
For GTACCTGGAAACAGGCAC ((.((((....)))).)) the same measures were 42.5 °C and -22.1 kcal/mol.
Take GTACGACGAAAGTCTTAC (((.(((....))).))): the Tm in data set [1] came out at 40.3 °C. The folding enthalpy in data set [2] was -26.1 kcal/mol.
On the same counts, the results for GTACGCGAAAGCGAATAC ((((((....)))..))) are 31.9 °C and -8.59 kcal/mol.
In the case of GTACGCGAAAGCGCGTAC ((((((....)))..))), the Tm in data set [1] was determined as 62.5 °C. The folding enthalpy in data set [2] is -25.7 kcal/mol.
On the same counts, the results for GTACGCGAAAGCGCTTAC ((((((....)))..))) are 29.4 °C and -9.36 kcal/mol.
On the same counts, the results for GTACGCGAAAGCGTATAC ((((((....)))..))) are 49.2 °C and -9.55 kcal/mol.
For GTACGCGGAAACACGCAC ((.((.(....).)).)) the same measures were 31.1 °C and -12.6 kcal/mol.
On to GTACGCGGAAACACGTAC (((((.(....).))))), for which, in data set [1], the Tm came out at 47.9 °C. Also, the folding enthalpy in data set [2] was -34.1 kcal/mol.
With GTACGGACGAAAGTCTAC (((..(((....)))))), the Tm in data set [1] turned out to be 31 °C. In addition, the folding enthalpy in data set [2] was -10.2 kcal/mol.
For GTACGGCCGAAAGGCTAC (((..(((....)))))) the same measures were 28.7 °C and -7.78 kcal/mol.
On to GTACGGGGAAACCCATAC (((.(((....))).))), for which the Tm in data set [1] turned out to be 35 °C. The folding enthalpy in data set [2] is -21.9 kcal/mol.
For GTACGGGGAAACCTGTAC ((((.((....)).)))) the same measures were 49.7 °C and -35.9 kcal/mol.
Consider GTACGGTCGAAAGACTAC (((..(((....)))))), for which the Tm in data set [1] was found to be 26.8 °C. Moreover, the folding enthalpy in data set [2] is -10.6 kcal/mol.
With GTACGTGGAAACACGTAC (((((((....))))))), in data set [1], the Tm was determined as 63.8 °C. For the same sequence, in data set [2], the folding enthalpy is -46.8 kcal/mol.
For GTACGTGGAAACATGTAC ((((.((....)).)))) the same measures were 47.5 °C and -34.1 kcal/mol.
For GTACTACGAAAGTATAC (((.(((....)))))), the Tm in data set [1] was found to be 27.9 °C. The folding enthalpy in data set [2] is -15.3 kcal/mol.
Regarding GTACTCCCGAAAGGGTAC (((..(((....)))))), in data set [1], the Tm came out at 33.5 °C. In addition, in data set [2], the folding enthalpy is -12.9 kcal/mol.
On the same counts, the results for GTACTCCGAAAGGATAC (((.(((....)))))) are 36.9 °C and -21.6 kcal/mol.

These data come from the array DNA melting data of Ke et al. (doi:10.1101/2024.01.08.574731).
